Experimental data from ChEMBL document CHEMBL1122744, “2-Chloroethyl (methylsulfonyl)methanesulfonate and related (methylsulfonyl)methanesulfonates. Antineoplastic activity in vivo” (J Med Chem, 1984).

What was measured:
[1] = test system: Mus musculus; test: Median survival time of the treated control groups, in which there are no 30-day survivors at dose 22 mg/kg in exp7; format: functional
[2] = Ratio of number of 30-day survivors to the total treated mice at dose 50 mg/kg in exp5; 3/6; format: functional
[3] = test system: Mus musculus; test: Change in weight by day 5, obtained by subtracting treated groups of animals minus control groups of animals at dose 33 mg/kg in exp4.; format: functional
Procedure, shortened: (§1)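 Mice were inoculated ip with 10^6 P388 leukemia cells on day 0 and weighed 19–22 g that day. Compound was given ip once daily on days 1–5, within about 5 min of preparing the solution or suspension, to groups of six (occasionally five). Thirty inoculated untreated mice served as controls. The value is the average weight change of treated mice minus that of controls on day 5.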

[4] = test system: Mus musculus; test: Change in weight by day 5, obtained by subtracting treated groups of animals minus control groups of animals at dose 50 mg/kg in exp5; format: functional; procedure, shortened: as §1
[5] = Ratio of number of 60-day survivors to the total treated mice at dose 50 mg/kg in exp1; 2/6; format: functional
[6] = test system: Mus musculus; test: Mortality by day 5 expressed as number of mice died to the total treated at dose 15 mg/kg in exp4; 0/6; format: ADME, organism-based; set-up: dose 15 mg/kg; conditions: in vivo
[7] = Ratio of median survival times for non-survivors at dose 100 mg/kg in exp1; format: functional; set-up: unit: %
Procedure, shortened: (§2)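 Mice were inoculated ip with 10^6 P388 leukemia cells on day 0. Groups of six (occasionally five) were dosed ip qd on days 1–5 with fresh suspensions; 30 mice served as untreated controls. Deaths were recorded daily up to day 60. T/C% compares the median survival of treated non-survivors (<60 days) with the control median. Medians used grouped data when there were no 30-day survivors, otherwise ungrouped data. t = toxic.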

[8] = test system: Mus musculus; test: Change in weight by day 5, obtained by subtracting treated groups of animals minus control groups of animals at dose 50 mg/kg in exp2.; format: functional; procedure, shortened: as §1
[9] = Ratio of number of 30-day survivors to the total treated mice at dose 50 mg/kg in exp1; 4/6; format: functional
[10] = test system: Mus musculus; test: Median survival time of the untreated control groups, in which there are no 30-day survivors at dose 33 mg/kg in exp4; format: functional
[11] = test system: Mus musculus; test: Change in weight by day 5, obtained by subtracting treated groups of animals minus control groups of animals at dose 22 mg/kg in exp6; format: functional; procedure, shortened: as §1
[12] = test system: Mus musculus; test: Median survival time of the untreated control groups, in which there are no 30-day survivors at dose 33 mg/kg in exp5; format: functional
[13] = test system: Mus musculus; test: Median survival time of the untreated control groups, in which there are no 30-day survivors at dose 33 mg/kg in exp7; format: functional
[14] = test system: Mus musculus; test: Median survival time of the untreated control groups, in which there are no 30-day survivors at dose 100 mg/kg in exp2; format: functional
[15] = Ratio of median survival times for non-survivors at dose 50 mg/kg in exp1; format: functional; set-up: unit: %; procedure, shortened: as §2
[16] = Ratio of number of 30-day survivors to the total treated mice at dose 33 mg/kg in exp4; 1/6; format: functional
[17] = test system: Mus musculus; test: Change in weight by day 5, obtained by subtracting treated groups of animals minus control groups of animals at dose 33 mg/kg in exp2.; format: functional; procedure, shortened: as §1
[18] = Ratio of number of 30-day survivors to the total treated mice at dose 50 mg/kg in exp8; 4/6; format: functional
[19] = Number of 30-day survivors at dose 50 mg/kg in exp7*-one death on 6th day, one death on 27th day & four 30 day survivors; 4/6
[20] = test system: Mus musculus; test: Median survival time of the untreated control groups, in which there are no 30-day survivors at dose 100 mg/kg in exp8; format: functional
[21] = test system: Mus musculus; test: Median survival time of the untreated control groups, in which there are no 30-day survivors at dose 50 mg/kg in exp7; format: functional
[22] = test system: Mus musculus; test: Median survival time of the treated control groups, in which there are no 30-day survivors at dose 50 mg/kg in exp6; format: functional
[23] = test system: Mus musculus; test: Mortality by day 5 expressed as number of mice died to the total treated at dose 22 mg/kg in exp5; 0/6; format: ADME, organism-based; set-up: dose 22 mg/kg; conditions: in vivo
[24] = test system: Mus musculus; test: Mortality by day 5 expressed as number of mice died to the total treated at dose 15 mg/kg in exp3; 0/5; format: ADME, organism-based; set-up: dose 15 mg/kg; conditions: in vivo
[25] = test system: Mus musculus; test: Mortality by day 5 expressed as number of mice died to the total treated at dose 50 mg/kg in exp4; 0/6; format: ADME, organism-based; set-up: dose 50 mg/kg; conditions: in vivo
[26] = test system: Mus musculus; test: Change in weight by day 5, obtained by subtracting treated groups of animals minus control groups of animals at dose 22 mg/kg in exp3.; format: functional; procedure, shortened: as §1
[27] = Ratio of median survival times for non-survivors at dose 33 mg/kg in exp7; format: functional
[28] = test system: Mus musculus; test: Mortality by day 5 expressed as number of mice died to the total treated at dose 100 mg/kg in exp1; 1/6; format: ADME, organism-based; set-up: dose 100 mg/kg; conditions: in vivo
[29] = test system: Mus musculus; test: Mortality by day 5 expressed as number of mice died to the total treated at dose 33 mg/kg in exp6; 0/6; format: ADME, organism-based; set-up: dose 33 mg/kg; conditions: in vivo
[30] = Ratio of number of 60-day survivors to the total treated mice at dose 50 mg/kg in exp5; 1/6; format: functional
[31] = Ratio of median survival times for non-survivors at dose 22 mg/kg in exp7; format: functional
[32] = test system: Mus musculus; test: Median survival time of the untreated control groups, in which there are no 30-day survivors at dose 200 mg/kg in exp1; format: functional
[33] = test system: Mus musculus; test: Mortality by day 5 expressed as number of mice died to the total treated at dose 33 mg/kg in exp5; 0/6; format: ADME, organism-based; set-up: dose 33 mg/kg; conditions: in vivo
[34] = test system: Mus musculus; test: Change in weight by day 5, obtained by subtracting treated groups of animals minus control groups of animals at dose 100 mg/kg in exp2.; format: functional; procedure, shortened: as §1
[35] = test system: Mus musculus; test: Median survival time of the treated control groups, in which there are no 30-day survivors at dose 22 mg/kg in exp3; format: functional
[36] = test system: Mus musculus; test: Median survival time of the treated control groups, in which there are no 30-day survivors at dose 50 mg/kg in exp5; format: functional
[37] = test system: Mus musculus; test: Change in weight by day 5, obtained by subtracting treated groups of animals minus control groups of animals at dose 100 mg/kg in exp1; format: functional; procedure, shortened: as §1
[38] = test system: Mus musculus; test: Change in weight by day 5, obtained by subtracting treated groups of animals minus control groups of animals at dose 50 mg/kg in exp1.; format: functional; procedure, shortened: as §1
[39] = test system: Mus musculus; test: Median survival time of the untreated control groups, in which there are no 30-day survivors at dose 100 mg/kg in exp1; format: functional
[40] = Ratio of median survival times for non-survivors at dose 100 mg/kg in exp8*-toxic; format: functional; procedure, shortened: as §2
[41] = Ratio of median survival times for non-survivors at dose 33 mg/kg in exp2; format: functional
[42] = test system: Mus musculus; test: Median survival time of the untreated control groups, in which there are no 30-day survivors at dose 50 mg/kg in exp6; format: functional
[43] = Ratio of median survival times for non-survivors at dose 50 mg/kg in exp8; format: functional
[44] = test system: Mus musculus; test: Median survival time of the untreated control groups, in which there are no 30-day survivors at dose 22 mg/kg in exp6; format: functional

CS(=O)(=O)CS(=O)(=O)OCCCl
Median survival time [1]: 18
Ratio [2]: 3
Change in weight [3]: -2.6
Change in weight [4]: -2.2
Ratio [5]: 2
Mortality [6]: 0
Ratio [7]: 151
Change in weight [8]: -3.4
Ratio [9]: 4
Median survival time [10]: 10.5
Change in weight [11]: -1.4
Median survival time [12]: 12
Median survival time [13]: 10.7
Median survival time [14]: 11.2
Ratio [15]: 281
Ratio [16]: 1
Change in weight [17]: -2.5
Ratio [18]: 4
30-day survivors [19]: 4
Median survival time [20]: 11
Median survival time [21]: 13
Median survival time [22]: 43.5
Mortality [23]: 0
Mortality [24]: 0
Mortality [25]: 0
Change in weight [26]: -1.3
Ratio [27]: 179
Mortality [28]: 1
Mortality [29]: 0
Ratio [30]: 1
Ratio [31]: 168
Median survival time [32]: 11.2 days
Mortality [33]: 0
Change in weight [34]: -4.1
Median survival time [35]: 18.5
Median survival time [36]: 27
T-C [37]: -4 g
T-C [38]: -3.4 g
Median survival time [39]: 11.2
Ratio [40]: 55
Ratio [41]: 209
Median survival time [42]: 13
Ratio [43]: 273
Median survival time [44]: 13
